Laboratory results from ChEMBL document CHEMBL4513216, “Probing the Open Global Health Chemical Diversity Library for Multistage-Active Starting Points for Next-Generation Antimalarials” (ACS Infect Dis, 2020).

Experiment: Toxicity liver stage against HepG2, at 10uM
Format: cell-based
Parameters: test concentration 10 uM, cell line HepG2-A16-CD81EGFP
Conditions: human, HepG2-A16-CD81EGFP cells; read-out: INHIBITION
Summary of the method: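 Uninfected HepG2-A16-CD81EGFP cells, 3 × 10^3 per well, 1536-well, plated on prespotted compound at 10 μM final, parasite-free screening media added to match infected plates; puromycin 10 μM positive, DMSO 0.5% negative; run in parallel with 48 h PbLuc assay at 37 °C, 5% CO2; viability by CellTiter-Glo luminescence, normalized to controls.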

| SMILES | cytotoxicity at 10 µM [%] |
| --- | --- |
| Cc1cccc(O[C@H]2COCCN(C3CCOCC3)C2)n1 | 9.09 |
| CCN(CC)C1(Cc2cc(CC(C)C)on2)COC1 | 2.23 |
| CO[C@H]1COCCN(C(=O)c2ccc(C#N)cc2)C1 | 4.94 |
| CC(=O)c1ccc(N2CCN(C(=O)c3cnn4c3OCCC4)CC2)cc1 | 8.44 |
| CCOC1CC2(CCN(C(=O)COC)CC2)c2cc(C)ccc21 (centres undefined) | -142 |
| CC(=O)N1Cc2nccn2CC(CNC(=O)c2ccnnc2)C1 (centres undefined) | -138 |
| COC[C@]12COC[C@H]1CN(Cc1cccnc1OC)C2 | -9.83 |
| CCS(=O)(=O)Nc1ccc2oc(C)c(C(=O)OC)c2c1 | 5.87 |
| CCN1CCN(C(=O)Cn2ncc3c2c(C)nn3C(C)C)CC1 | 6.5 |
| CCn1nc(C)c2nnn(CC(=O)Nc3cccc(F)c3)c(=O)c21 | 8.44 |
| O=C(CCn1ccnc1)N1CCC(c2nnc(-c3ccccn3)o2)CC1 | 3.29 |
| O=S(=O)(N1CCOCC1)N1CCCC(c2ccccn2)C1 (centres undefined) | 2.23 |
| COCC(=O)N1CCCC(C(=O)c2cnn(-c3ccc(F)cc3)c2N)C1 (centres undefined) | 9.71 |
| O[C@H]1CN(Cc2cc3ccccc3o2)CC[C@@]12CCCO2 | -21.9 |
| Cc1cc(C)nc(C2CCN(C(=O)c3cncnc3C)C2)n1 (centres undefined) | 5.16 |
| Cc1ccc2c(c1)C(=O)NCC1(CCN(C(=O)c3scnc3C)CC1)O2 | -17.3 |
| CC(C)N1CCC(Cc2cncc(-c3ccccc3C(=O)O)n2)C1 (centres undefined) | -10 |
| CC(=O)N1CCCCC1c1nc(C)cc(-c2ccccc2C(=O)O)n1 (centres undefined) | -12.8 |
| Cc1nc(C2CCN(C(=O)c3ccnn3C)CC2)c2sccn12 | -10.7 |
| Cc1cccnc1CN1CCC2(CC(Nc3ccncn3)C2)C1 (centres undefined) | -6.36 |
| CN(c1ccncn1)C1CC2(CCN(C(=O)c3cccn3C)C2)C1 (centres undefined) | -8.05 |
| CC(C)N1CCC(c2cc(C(F)(F)F)n3ccnc3n2)CC1 | -16.2 |

| SMILES | cytotoxicity at 10 µM [%] |
| --- | --- |
| C[C@]1(O)CN(Cc2ccc(C(=O)O)cc2)CC[C@@H]1Oc1cccc(F)c1 | -6.66 |
| CC(C)NC(=O)CN(C)C(=O)c1c(Cl)c2ccccc2n1C | 5.26 |
| COCCNC(=O)c1ccc(NCc2csc(C)n2)cc1Cl | 6.81 |
| COC(=O)C1CN(Cc2ccn(-c3ccc(F)cc3)n2)C[C@@H](C)O1 (some centres undefined) | -4.52 |
| Cc1ccc(N2CCCC(N(C)Cc3cc(C)on3)C2)nn1 (centres undefined) | 17.5 |
| CCCNC(=O)Cn1cc(C#N)c(=O)c2cc(Br)ccc21 | -0.842 |
| Cc1n[nH]c(C2CN(C(=O)c3ccoc3C)CCO2)n1 (centres undefined) | -22.4 |
| COc1c(C2CCCN2C(=O)c2ccoc2)c(C)nn1C (centres undefined) | 4 |
| CC(C)c1nnc(CNc2ccc(SC(F)(F)F)cc2)o1 | 11.5 |
| Cc1cccc(C)c1CNC1(CCO)CCOCC1 | 1.93 |
| CCC(CC)(CC(=O)OC)NC(=O)Nc1nnc(-c2ccccn2)s1 | -8.68 |
| CC(C)Oc1cccc(CNC(=O)N2CCC(N3CC=CC3)C2)c1 (centres undefined) | 0.477 |
| Fc1ccc(-c2ccc(CNC3CCc4ncnn4C3)o2)cc1 (centres undefined) | -7.62 |
| CCCS(=O)(=O)CC(=O)N1CCN(CC2CC2)c2ccccc21 | -7.44 |
| CSCCC(NC(=O)c1ccccc1)C(=O)N(C)Cc1ccsc1 (centres undefined) | 7.17 |
| CC(NC(=O)C1CC1)C(=O)N(C)Cc1ccsc1 (centres undefined) | 3.64 |
| O=C(CCc1ccsc1)N1CCC(C(=O)O)(c2ccccc2)CC1 | 12.4 |
| Cc1cccc(NS(=O)(=O)c2ccc(C#N)nc2)c1C#N | 0.0489 |
| Cc1cccc(C(C)(C)CNC(=O)CN(C)S(=O)(=O)c2cccnc2)c1 | 7.41 |
| CN(C)c1cccc(CNC(=O)Nc2cc(C#N)ccc2Cl)n1 | 21.6 |
| Cc1ccc2cccc(S(=O)(=O)N(C)CC3CCN(C)C3)c2n1 (centres undefined) | 1.5 |
| O=C(c1cnc2[nH]c(=O)[nH]c(=O)c2c1)N1CCCC1C1CCCC1 (centres undefined) | 6.22 |

| SMILES | cytotoxicity at 10 µM [%] |
| --- | --- |
| CC(NC1(CNC(=O)C(C)(C)C#N)CCOCC1)c1ccccc1 (centres undefined) | 7.35 |
| COC(=O)CCN1CCCC1c1cccc2c1OCCO2 (centres undefined) | 17.7 |
| Cc1cc(C)n(CCCNC(=O)[C@@H](C)NC(=O)OC(C)(C)C)n1 | -8 |
| Cc1nc(C)c(C(=O)N2CCCC2c2nnc3n2CCCCC3)s1 (centres undefined) | -2.62 |
| Cn1ccnc1CC1CCCN(C(=O)Nc2cccn(C)c2=O)C1 (centres undefined) | -4.79 |
| CC(=O)NCC(=O)N1C[C@@H](C)[C@@]2(CCN(c3ccsc3)C2=O)C1 | -74.7 |
| OCCNc1nccc(-c2c[nH]nc2-c2cccnc2)n1 | -8.22 |
| COc1ccc(OC)c(-n2cnnc2C)c1 | 1.24 |
| Cc1cccc(-n2cc(CNc3ncnc4c3CCNCC4)cn2)c1 | 3.96 |
| CSCC[C@@H](CO)n1ccnc1-c1ccc(C)o1 | 7.02 |
| O=C(CN1CCC(c2ccccc2)CC1)NCc1cc2n(n1)CCNC2 | 3.03 |
| COC[C@@]12CC[C@@H](N3CCOCC3)C[C@H]1CCN(c1nc(CO)cs1)C2 | -3.61 |
| COc1ccc(CN2CCn3cncc3C2)cc1Cn1cncn1 | 7.55 |
| CC(C)c1nc(CNc2nccc(CCC(F)(F)F)n2)cs1 | 1.24 |
| O=C(c1cccc(Cl)c1)C1CCCN(c2nnc(C3CCC3)o2)C1 (centres undefined) | 0.409 |
| O=C(c1ccncc1Cl)N1CCN(Cc2ccco2)C(CCO)C1 (centres undefined) | -9.84 |
| Cc1ncsc1CN1CCN(C)C2(CCC(=O)N(CCO)CC2)C1 (centres undefined) | -9.8 |
| CCC[C@@H]1CN(C(=O)c2c(F)ccc(C)c2Cl)C[C@H]1C(=O)O | -4.39 |
| O=C(c1cnc(O)cc1O)N1CCCC(CCc2ccccc2F)C1 (centres undefined) | -2.24 |
| CNCCN1C(=O)CC[C@H]2CN(c3cnc4ccccc4n3)CC[C@H]21 | -1.62 |
| O=C(c1cc(Cn2ccc3ccccc32)[nH]n1)N1CCOCC1 | -1.01 |
| CC(C)=CCN1CCN(Cc2nc3ccccc3[nH]2)[C@H]2CS(=O)(=O)C[C@H]21 | -132 |

| SMILES | cytotoxicity at 10 µM [%] |
| --- | --- |
| COC(=O)N1CCCCC1C(=O)N1CCCN(c2ccnc(C)c2)CC1 (centres undefined) | -3.76 |
| CCOCCn1nc(C)cc1C(=O)N1CC[C@@](O)(COC)C(C)(C)C1 | -1.66 |
| CN(CCCC1CCCO1)S(=O)(=O)NCc1ccccc1 (centres undefined) | 2.2 |
| CCN(CC1CCCN(CCc2cccc(OC)c2)C1)C(=O)CN(C)C (centres undefined) | 9.05 |
| CSc1nccc(NCc2cc3n(n2)CCCN(C(=O)C2CCC2)C3)n1 | -118 |
| Cc1cc(N2CCC3(CCCN(CCO)C3=O)C2)nc2cc(Cl)ccc12 (centres undefined) | 3.72 |
| CCc1nc(NC2CCCN(C(=O)C3CC3)C2)c2cnn(C)c2n1 (centres undefined) | -1.05 |
| Cc1cc(C)n(CC(C)NC2CCN(Cc3cccnc3)CC2)n1 (centres undefined) | 2.45 |
| O=C(O)c1cccc(CC2CCN(c3ncccn3)CC2)c1 | -134 |
| Cc1nnc(CN(C)Cc2ccc(C(=O)Nc3sccc3C#N)cc2)o1 | -6.88 |
| Cc1cc(NCCNc2ncccc2C)n2nc(C)cc2n1 | 2.41 |
| CS(=O)(=O)N(Cc1ccon1)c1ccc(F)cc1 | 2.24 |
| CC(C)Nc1cc(N2CCC(n3cc(C4CCCC4)nn3)CC2)ncn1 | 7.81 |
| O=C(c1cnc2ccccc2c1)N1CCCC(O)(CN2CCCC2)C1 (centres undefined) | 9.27 |
| CNC(=O)c1noc(Cn2ncc3ccccc3c2=O)n1 | -5.35 |
| CC(C)NS(=O)(=O)c1cc(C(=O)O)cc(-c2ccc(CN(C)C)cc2)c1 | 13.3 |
| CCSc1ncc(Cl)c(C(=O)NC(CCSC)C(=O)O)n1 (centres undefined) | -8.91 |
| CCC(NC(=O)c1nn(C)cc1C(=O)O)c1ccccc1 (centres undefined) | -7.41 |
| Cc1nnc(NCc2ccccc2S(=O)(=O)N(C)C)c(C#N)c1C | -8.51 |
| Cc1cnn(CC2CCCN2C(=O)c2ccc(-n3cccn3)nc2)c1 (centres undefined) | -15.7 |
| Cc1cccc(OCCCNC(=O)NC(C)c2nncn2C)c1 (centres undefined) | -7.5 |
| Cc1cc(NC(=O)CN(C)C2CCCN(c3cccnn3)C2)n(C)n1 (centres undefined) | -12.4 |

| SMILES | cytotoxicity at 10 µM [%] |
| --- | --- |
| CN1CCC(NC(=O)NCCNc2ccccn2)CC1 | -1.72 |
| COc1ccc(CNCC2CCN(CC(C)O)CC2)c2ccccc12 (centres undefined) | -11.5 |
| CCc1ccc(C(=O)N2CCN(CC(C)O)CC2)o1 (centres undefined) | -8.18 |
| COc1cccc2cc(CNC(C)(C)C(=O)N3CCC(O)CC3)oc12 | -12.2 |
| Cc1cc(C2CCCN(CCCS(=O)(=O)c3ccccc3)C2)n[nH]1 (centres undefined) | -7.64 |
| Cn1cnnc1C1CCCN(C(=O)c2cc(Cl)c3c(c2)OCO3)C1 (centres undefined) | -1.08 |
| Cc1cc(CN(C)C(=O)c2ccc(C(F)(F)F)nc2)no1 | 2.05 |
| Cc1cc(C)c(CNC(=O)N2CCCC2c2cccn2C)c(=O)[nH]1 (centres undefined) | -2.82 |
| Cc1nc2ccccc2nc1CN1CCCC1c1c(C)nn(C)c1C (centres undefined) | -1.78 |
| Cc1cccnc1[C@]1(O)CC[C@H]2CN(Cc3cccc(Cl)c3Cl)C[C@H]21 | -5.86 |
| c1csc(CN2CCCn3nnc(COCC4CC4)c3C2)n1 | -101 |
| O=C(N1CCOCC1)N1CCc2ncc(CN3CCCCC3)n2CC1 | -87.7 |
| Cc1cc(F)ccc1C(=O)N1C[C@@H]2COC[C@]2(CN(C)C)C1 | -142 |
| NCCCNS(=O)(=O)Cc1ccc(Br)cc1 | -0.447 |
| Cc1occc1C(=O)N1C[C@@H]2OCCN(C(C)C)[C@@H]2C1 | -73.4 |
| CN(C)C[C@@H]1CCC[C@@H]2CN(c3ncccn3)C[C@@H]21 | 5.85 |
| O=C(c1cscn1)N1CCC2(CN(Cc3nccs3)C2)C1 | -72.6 |
| O=C1[C@H]2CN(Cc3ccncc3)C[C@H]2CN1c1ccsc1 | -81.1 |
| Cc1nc(CN2C[C@@H]3CN(C(=O)c4cccn4C)C[C@@H]3C2)cs1 | 0.346 |
| Cc1ccc(CN2C[C@@H]3C[C@H](C(=O)NCC4CC4)N(C)[C@@H]3C2)o1 | -3.63 |
| CSc1nc(N)c2c(n1)N=C1COC(=O)C1C2c1cccc(Cl)c1 (centres undefined) | 37.5 |
